Assay results published in paper PMC2992437 (ACS chemical neuroscience, 2010).
Where two headings read alike, the source gives them in different places. Values belong to the compound of their own block, whether it stands above or below them.

Tests used:
[1] = tested on: NPS induced hyperlocomotion; settings: cited from earlier work
[2] = target: T1, NPSR (Homo sapiens, UniProt Q6W5P4); test: Radioligand binding assay, displacement of [125I]Y10-NPS on CHO-NPSR cells
T1 sequence (Q6W5P4 1-371): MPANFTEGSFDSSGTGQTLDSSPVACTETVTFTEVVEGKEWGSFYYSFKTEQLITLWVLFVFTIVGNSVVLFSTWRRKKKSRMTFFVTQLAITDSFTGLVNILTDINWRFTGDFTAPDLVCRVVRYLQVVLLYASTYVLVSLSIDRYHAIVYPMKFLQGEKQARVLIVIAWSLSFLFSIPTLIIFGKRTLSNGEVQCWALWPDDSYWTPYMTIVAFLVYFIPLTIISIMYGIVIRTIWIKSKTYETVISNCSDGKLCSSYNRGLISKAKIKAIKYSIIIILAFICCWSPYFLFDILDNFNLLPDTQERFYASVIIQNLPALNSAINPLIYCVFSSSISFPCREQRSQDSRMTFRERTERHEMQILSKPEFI
Method in brief: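 Whole CHO-NPSR cells at about 95% confluence were washed with PBS. They were then incubated for 90 min at room temperature in DMEM with 0.1% BSA, 0.15 nM [125I]Y10-NPS and increasing concentrations of unlabeled human NPS or test compound. Nonspecific binding was taken with 1 μM NPS. Cells were washed in ice-cold PBS, lysed in 1 N NaOH and gamma-counted. Experiments were run in duplicate.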

[3] = target: T1, NPSR; test: cAMP assay; format: cell-based; settings: Table 5
[4] = target: T1, NPSR; test: Intracellular calcium assay; format: cell-based

Structure (SMILES): O=C1OC(c2ccccc2)(c2ccccc2)N2CCN(C(=O)NCc3ccc(F)cc3)CC12 (centres unmarked) [Compound 1, N-(4-fluorobenzyl)-1-oxo-3,3-diphenyltetrahydro-1H-oxazolo[3,4-a]pyrazine-7(3H)-carboxamide]
- effect on NPS induced hyperlocomotion ([1]; mice): partially reduce the NPS induced hyperlocomotion

Structure (SMILES): CCC(C)(CCN1CCOCC1)N(Cc1cc2ccccc2n(C)c1=O)C(=O)C1CCCCC1 (centres unmarked) [Compound 2, N-(3-methyl-1-morpholinopentan-3-yl)-N-((1-methyl-2-oxo-1,2-dihydroquinolin-3-yl)methyl)cyclohexanecarboxamide]
- effect on NPS induced hyperlocomotion ([1]; initial pharmacological results): capacity to reduce the NPS induced hyperlocomotion

Second part, the compound after the results:

- Ki [2]: 210 nM
Structure (SMILES): COc1ccc(C2c3c(ncn(CCN4CCOCC4)c3=N)Oc3ccc4ccccc4c32)cc1OC (centres unmarked) [Compound 3a, 10-(2-morpholinoethyl)-12-(3,4-dimethoxyphenyl)-12H-naphtho[1',2':5,6]pyrano[2,3-d]pyrimidin-11-imine]

- cAMP activity (in words) [3]: no cAMP activity
Structure (SMILES): COc1cccc(C2c3c(ncn(-c4ccccc4C#N)c3=N)Oc3ccc4ccccc4c32)c1 (centres unmarked) [Compound 3aa, 10-(2-Cyanophenyl)-12-(3-methoxyphenyl)-12H-naphtho[1',2':5,6]pyrano[2,3-d]pyrimidin-11-imine]

- IC50 [4]: > 30000 nM
Structure (SMILES): COc1ccc(C2c3c(N)nc(Cc4ccccc4)nc3Oc3ccc4ccccc4c32)cc1OC (centres unmarked) [Compound 10a]
